Experiments:
Assay type in all cases: functional, organism-based
Mus musculus [1] = test: Antitumor activity against L1210/0 leukemia cells in mice at the optimal dose of 75 mg/kg/injection (median survival time of [treated mice/control mice])
Outline: (§1)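 Male B6D2F1 (C57BL/6 × DBA/2) mice were inoculated ip with 1 × 10^5 leukemia cells on day 0. Drug was given ip on days 1, 5 and 9, prepared in water or 0.9% NaCl and administered immediately, over a dose range of 0.5–200 mg/kg/injection. Animals were monitored daily. %T/C = median survival of treated × 100/median survival of controls. Cures were mice alive at day 60.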

Mus musculus [2] = test: Antitumor activity against L1210/cisplatin leukemia cells in mice at the optimal dose of 75 mg/kg/injection (median survival time of [treated mice/control mice]); outline: as §1
Mus musculus [3] = test: Antitumor activity against L1210/cisplatin leukemia cells in mice at the optimal dose of 5 mg/kg/injection (median survival time of [treated mice/control mice]); outline: as §1
Mus musculus [4] = test: Antitumor activity against M5076 reticulosarcoma grown subcutaneously in mice at the optimal dose of 5 mg/kg/injection
Outline: (§2)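 Male B6D2F1 (C57BL/6 × DBA/2) mice received 1 × 10^7 M5076 cells sc on day 0. Drug was given ip on days 5, 9, 13 and 17, prepared in water or 0.9% NaCl and given immediately, over a dose range of 0.5–200 mg/kg/injection. Animals were monitored daily. Results are expressed as %T/C (median survival ratio × 100) or as tumor growth delay.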

Mus musculus [5] = test: Antitumor activity against L1210/0 leukemia cells in mice at the optimal dose of 5 mg/kg/injection (median survival time of [treated mice/control mice]); outline: as §1
Mus musculus [6] = test: Antitumor activity against L1210/0 leukemia cells in mice at the optimal dose of 200 mg/kg/injection (median survival time of [treated mice/control mice]); outline: as §1
Mus musculus [7] = test: Antitumor activity against L1210/0 leukemia cells in mice at the optimal dose of 100 mg/kg/injection (median survival time of [treated mice/control mice]); outline: as §1
Mus musculus [8] = test: Antitumor activity against L1210/cisplatin leukemia cells in mice at the optimal dose of 50 mg/kg/injection (median survival time of [treated mice/control mice]); outline: as §1
Mus musculus [9] = test: Antitumor activity against M5076 reticulosarcoma grown subcutaneously in mice at the optimal dose of 100 mg/kg/injection; outline: as §2
Mus musculus [10] = test: Antitumor activity against L1210/cisplatin leukemia cells in mice at the optimal dose of 200 mg/kg/injection (median survival time of [treated mice/control mice]); outline: as §1
Mus musculus [11] = test: Antitumor activity against M5076 reticulosarcoma grown subcutaneously in mice at the optimal dose of 200 mg/kg/injection; outline: as §2
Mus musculus [12] = test: Antitumor activity against L1210/0 leukemia cells in mice at the optimal dose of 50 mg/kg/injection (median survival time of [treated mice/control mice]); outline: as §1
Mus musculus [13] = test: Antitumor activity against L1210/cisplatin leukemia cells in mice at the optimal dose of 100 mg/kg/injection (median survival time of [treated mice/control mice]); outline: as §1
Mus musculus [14] = test: Antitumor activity against L1210/0 leukemia cells in mice at the optimal dose of 25 mg/kg/injection (median survival time of [treated mice/control mice]); outline: as §1
Mus musculus [15] = test: Antitumor activity against L1210/cisplatin leukemia cells in mice at the optimal dose of 25 mg/kg/injection (median survival time of [treated mice/control mice]); outline: as §1

In the case of CARBOPLATIN, the T/C (Mus musculus [1]) is reported as 147% and the T/C (Mus musculus [2]) is reported as 111%.
CISPLATIN was tested, and the T/C (Mus musculus [3]) was 100%, the Tumor growth delay (Mus musculus [4]) was 16.3 days and the T/C (Mus musculus [5]) was 300%.
In the case of “Platinum IV (cis-1,2-diaminecyclohexyl)-trans-(acetate)2 (1,1-cyclobutanedicarboxylate)”, the T/C (Mus musculus [6]) is reported as 112%.
In the case of “Platinum IV (cis-1,2-diaminecyclohexyl)-trans-(acetate)2 (malonate)”, the T/C (Mus musculus [6]) is reported as 206%.
“Platinum IV (cis-1,2-diaminecyclohexyl)-trans-(acetate)2 (oxalate)” showed a T/C (Mus musculus [7]) of 159%.
“Platinum IV (trans-(1R,2R)-diaminecyclohexyl) (acetate)4” was tested, and the T/C (Mus musculus [6]) was 206%.
With “Platinum IV (trans-(1R,2R)-diaminecyclohexyl)-trans-(acetate)2” the T/C (Mus musculus [8]) was 144%, the T/C (Mus musculus [7]) was 265% and the Tumor growth delay (Mus musculus [9]) was 19.5 days.
In the case of “Platinum IV (trans-(1R,2R)-diaminecyclohexyl)-trans-(acetate)2 (1,1-cyclobutanedicarboxylate)”, the T/C (Mus musculus [10]) is reported as 100%, the T/C (Mus musculus [6]) is reported as 112% and the Tumor growth delay (Mus musculus [11]) is reported as 15.8 days.
“Platinum IV (trans-(1R,2R)-diaminecyclohexyl)-trans-(acetate)2 (cyclobutanecarboxylate)2” was tested, and the T/C (Mus musculus [8]) was 157% and the T/C (Mus musculus [7]) was 206%.
“Platinum IV (trans-(1R,2R)-diaminecyclohexyl)-trans-(acetate)2 (methylmalonate)” was tested, and the T/C (Mus musculus [10]) was 93%, the T/C (Mus musculus [6]) was 147% and the Tumor growth delay (Mus musculus [11]) was 21.3 days.
In the case of “Platinum IV (trans-(1R,2R)-diaminecyclohexyl)-trans-(acetate)2 (oxalate)”, the T/C (Mus musculus [12]) is reported as 171%.
In the case of “Platinum IV (trans-(1R,2R)-diaminecyclohexyl)-trans-(trifluoroacetate)2 (1,1-cyclobutanedicarboxylate)”, the T/C (Mus musculus [13]) is reported as 205% and the T/C (Mus musculus [6]) is reported as 253%.
“Platinum IV (trans-(1R,2R)-diaminecyclohexyl)-trans-(trifluoroacetate)2 (acetate)4” was tested, and the T/C (Mus musculus [14]) was 218% and the T/C (Mus musculus [15]) was 148%.
For “Platinum IV (trans-(1R,2R)-diaminecyclohexyl)-trans-(trifluoroacetate)2 (oxalate)”, the T/C (Mus musculus [8]) was 176% and the T/C (Mus musculus [12]) was over 700%.
With “Platinum IV (trans-(1S,2S)-diaminecyclohexyl) (acetate)4” the T/C (Mus musculus [6]) was 194%.
“Platinum IV (trans-(1S,2S)-diaminecyclohexyl)-trans-(acetate)2 (cyclobutanecarboxylate)2” showed a T/C (Mus musculus [12]) of 182%.
Work on “Platinum IV (trans-(1S,2S)-diaminecyclohexyl)-trans-(acetate)2 (oxalate)” yielded a T/C (Mus musculus [12]) of 135%.
Substance [Pt(O2CCH3)4(dach)]dach has a T/C (Mus musculus [6]) of 182%.
